Experimental data published in ChEMBL document CHEMBL2380280, “Xanthates and trithiocarbonates strongly inhibit carbonic anhydrases and show antiglaucoma effects in vivo” (J Med Chem, 2013).
One block for each compound: values may come before it. Calls of active or inactive are those of the source. The rule behind the calls is not given here.

How the values were obtained:
Carbonic anhydrase 9 = Carbonic anhydrase 9 (Homo sapiens, UniProt Q16790); assay: Inhibition of recombinant human CA9 transmembrane isoform preincubated for 15 mins by stopped-flow CO2 hydration assay
Oryctolagus cuniculus [1] = assay: Antiglaucoma activity in hypertensive New Zealand albino rabbit model assessed as decrease in carbomer-induced intraocular pressure at 2% administered to eye measured up to 200 to 250 mins by tanometric analysis; assay type: functional, organism-based
Procedure, shortened: (§1)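 Adult male New Zealand albino rabbits, 2−2.5 kg. Glaucoma induced by bilateral anterior-chamber injection of 0.1 mL 0.25% carbomer under im tiletamine/zolazepam plus xilazine anaesthesia. Once IOP was stably raised, drug was instilled into one eye and vehicle into the contralateral eye, three animals per drug. IOP was read by Tono-Pen tonometer after oxybuprocaine drops, before dosing and at 30, 60, 90, 120, 240 and 300 min.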

Oryctolagus cuniculus [2] = assay: Antiglaucoma activity in hypertensive New Zealand albino rabbit model assessed as decrease in carbomer-induced intraocular pressure at 2% administered to eye after 50 to 100 mins by tanometric analysis (reference value: 35 to 40 mmHg); assay type: functional; procedure, shortened: as §1
Oryctolagus cuniculus [3] = assay: Antiglaucoma activity in normotensive New Zealand rabbit model assessed as decrease in intraocular pressure at 2% administered to eye vitreous by tanometric analysis; assay type: functional
Carbonic anhydrase 12 = Carbonic anhydrase 12 (Homo sapiens, UniProt O43570); assay: Inhibition of recombinant human CA12 transmembrane isoform preincubated for 15 mins by stopped-flow CO2 hydration assay
Carbonic anhydrase 2 = Carbonic anhydrase 2 (Homo sapiens, UniProt P00918); assay: Inhibition of recombinant human CA2 cytosolic isoform preincubated for 15 mins by stopped-flow CO2 hydration assay
Carbonic anhydrase 1 = Carbonic anhydrase 1 (Homo sapiens, UniProt P00915); assay: Inhibition of recombinant human CA1 cytosolic isoform preincubated for 15 mins by stopped-flow CO2 hydration assay
Oryctolagus cuniculus [4] = assay: Antiglaucoma activity in hypertensive New Zealand albino rabbit model assessed as decrease in carbomer-induced intraocular pressure at 2% administered to eye after > 250 mins by tanometric analysis; assay type: functional, organism-based; procedure, shortened: as §1
Oryctolagus cuniculus [5] = assay: Antiglaucoma activity in hypertensive New Zealand albino rabbit model assessed as decrease in carbomer-induced intraocular pressure at 2% administered to eye after 100 mins by tanometric analysis (reference value: 35 to 40 mmHg); assay type: functional; procedure, shortened: as §1
Oryctolagus cuniculus [6] = assay: Antiglaucoma activity in hypertensive New Zealand albino rabbit model assessed as decrease in carbomer-induced intraocular pressure at 2% administered to eye after 150 mins by tanometric analysis; assay type: functional, organism-based; procedure, shortened: as §1
Oryctolagus cuniculus [7] = assay: Antiglaucoma activity in normotensive New Zealand rabbit model assessed as decrease in intraocular pressure administered to eye vitreous by tanometric analysis; assay type: functional, organism-based

Chain of Carbonic anhydrase 12 (O43570 whole entry, canonical isoform): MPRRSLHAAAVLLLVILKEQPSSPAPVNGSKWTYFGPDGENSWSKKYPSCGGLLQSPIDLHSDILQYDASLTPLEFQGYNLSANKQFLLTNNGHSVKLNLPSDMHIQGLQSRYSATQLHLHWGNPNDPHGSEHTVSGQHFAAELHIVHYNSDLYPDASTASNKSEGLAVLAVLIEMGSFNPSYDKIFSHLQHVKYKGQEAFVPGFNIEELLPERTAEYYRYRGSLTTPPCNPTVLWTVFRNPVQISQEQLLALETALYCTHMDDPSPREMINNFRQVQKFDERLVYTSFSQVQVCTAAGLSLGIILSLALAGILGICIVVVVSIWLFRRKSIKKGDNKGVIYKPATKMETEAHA
Chain of Carbonic anhydrase 1 (P00915 whole entry, canonical isoform): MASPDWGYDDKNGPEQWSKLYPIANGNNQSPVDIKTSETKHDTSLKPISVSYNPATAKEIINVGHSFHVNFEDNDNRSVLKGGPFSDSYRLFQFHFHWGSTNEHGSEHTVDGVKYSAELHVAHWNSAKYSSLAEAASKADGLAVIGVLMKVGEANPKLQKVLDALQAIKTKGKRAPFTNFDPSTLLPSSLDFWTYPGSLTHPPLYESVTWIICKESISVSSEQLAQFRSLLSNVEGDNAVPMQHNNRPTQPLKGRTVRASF

SMILES: S=C(S)OC1CCCCC1
Ki (Carbonic anhydrase 9): 78.8 nM

SMILES: CC(C)(C)OC(=O)NCCCCOC(=S)[S-].[K+]
Activity (Oryctolagus cuniculus [1]): Active
Activity (Oryctolagus cuniculus [2]): 4 mmHg
Activity (Oryctolagus cuniculus [3]): 1 mmHg
Ki (Carbonic anhydrase 9): 622 nM

SMILES: S=C(S)OC1CC2CC1C1CCCC21 (centres undefined)
Ki (Carbonic anhydrase 12): 835 nM
Ki (Carbonic anhydrase 9): 643 nM
Ki (Carbonic anhydrase 2): 6.6 nM
Ki (Carbonic anhydrase 1): 63.4 nM

SMILES: CCOC(=S)S
Ki (Carbonic anhydrase 9): 566 nM

SMILES: S=C(S)OC1CCCC1
Ki (Carbonic anhydrase 12): 74.7 nM
Ki (Carbonic anhydrase 9): 47.2 nM
Ki (Carbonic anhydrase 2): 366 nM
Ki (Carbonic anhydrase 1): 532 nM

SMILES: CCN[C@H]1C[C@H](C)S(=O)(=O)c2sc(S(N)(=O)=O)cc21
Activity (Oryctolagus cuniculus [6]): inactive
Activity (Oryctolagus cuniculus [7]): inactive

SMILES: S=C(S)OCC12CC3CC(CC(C3)C1)C2
Ki (Carbonic anhydrase 9): 776 nM

SMILES: CN(C)CCOCCOC(=S)[S-].[K+]
Activity (Oryctolagus cuniculus [1]): Active
Activity (Oryctolagus cuniculus [2]): 4 mmHg
Activity (Oryctolagus cuniculus [3]): 1 mmHg
Ki (Carbonic anhydrase 9): 831 nM

SMILES: S=C([S-])OCCC12CC3CC(CC(C3)C1)C2.[K+]
Activity (Oryctolagus cuniculus [1]): Active
Activity (Oryctolagus cuniculus [2]): 4 mmHg
Activity (Oryctolagus cuniculus [3]): 1 mmHg
Ki (Carbonic anhydrase 9): 779 nM

SMILES: CC(C)OC(=S)S
Ki (Carbonic anhydrase 9): 531 nM

SMILES: CC(C)(C)OC(=O)NCCCCCCOC(=S)S
Ki (Carbonic anhydrase 9): 765 nM

The next lines start with results.

Ki (Carbonic anhydrase 9): 678 nM
SMILES: N#CNC(=S)S

Ki (Carbonic anhydrase 9): 631 nM
SMILES: COC(=S)S

Ki (Carbonic anhydrase 9): 58 nM
SMILES: S=C([S-])OCC(c1ccccc1)c1ccccc1.[K+]
Activity (Oryctolagus cuniculus [4]): Active
Activity (Oryctolagus cuniculus [5]): 12 mmHg
Activity (Oryctolagus cuniculus [1]): Active
Activity (Oryctolagus cuniculus [3]): 1 mmHg

Ki (Carbonic anhydrase 9): 760 nM
SMILES: CN(C)CCOC(=S)S

Ki (Carbonic anhydrase 9): 72.1 nM
SMILES: CCCCCCCCOC(=S)S

Ki (Carbonic anhydrase 9): 7.8 nM
SMILES: S=C(S)SCc1ccccc1

Ki (Carbonic anhydrase 9): 8.1 nM
SMILES: S=C(S)OCc1ccccc1

Ki (Carbonic anhydrase 9): 403 nM
SMILES: CCCCCOC(=S)S

Ki (Carbonic anhydrase 9): 4.3 nM
SMILES: S=C([S-])OCCc1ccccn1.[K+]
Activity (Oryctolagus cuniculus [1]): Active
Activity (Oryctolagus cuniculus [2]): 4 mmHg
Activity (Oryctolagus cuniculus [3]): 1 mmHg

Ki (Carbonic anhydrase 9): 322 nM
SMILES: CC(C)CCOC(=S)S
